This is an account of results in ChEMBL document CHEMBL2016446, “Trivalent ultrashort lipopeptides are potent pH dependent antifungal agents” (J Med Chem, 2012).

In this test the test system is Aspergillus fumigatus. Nature of the test: Antifungal activity against Aspergillus fumigatus Af293 infected in immunocompromized ICR mouse assessed as survival rate at 4.5 mg/kg, at pH 5.5 it administered on day 1, 4, 7 and 11 monitored for 28 days relative to control. The test is classed as functional. As to conditions: route endotracheal. The method, boiled down:
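Six-week-old female ICR mice immunocompromised with cortisone acetate (150 mg/kg in PBS/0.1% Tween 80, s.c.) 4 days before treatment, on day of first treatment, and 2 and 4 days after. A. fumigatus lung infection on day 1. Lipopeptide given i.t. at 4.5 mg/kg (50 μL, pH 5.5) on days 1, 4, 7 and 11. Controls: saline, amphotericin B 1 mg/kg i.p. Survival followed 28 days; n = 9–10.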

On to `CCCCCCCCCCCCCC(=O)N[C@@H](Cc1c[nH]cn1)C(=O)N[C@@H](Cc1c[nH]cn1)C(=O)N1CCCN(C(=O)[C@H](Cc2c[nH]cn2)NC(=O)[C@H](Cc2c[nH]cn2)NC(=O)CCCCCCCCCCCCC)Cc2cc(cc(C(N)=O)c2)CN(C(=O)[C@H](Cc2c[nH]cn2)NC(=O)[C@H](Cc2c[nH]cn2)NC(=O)CCCCCCCCCCCCC)CCC1`, for which the survival at 4.5 mg/kg amounted to 55%.
